Results reported in ChEMBL document CHEMBL1142665, “Synthesis and cytotoxic evaluation of novel spirohydantoin derivatives of the dihydrothieno[2,3-b]naphtho-4,9-dione system” (J Med Chem, 2005).

What was measured:
SW-620 = test: Inhibitory concentration against SW 620 human colon carcinoma cell line; type: functional, cell-based
Method in brief: (§1)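 Monolayer cultures in RPMI-1640 with 10% FBS; sensitive lines from ATCC, drug-resistant sublines from Istituto Tumori of Milan. Cells seeded at about 10% confluency and allowed 24 h to attach and recover. Exposed to varying drug concentrations for 24 h at 37 °C under 5% CO2, washed, then grown 48 h drug-free. Vehicle-matched controls. SRB read-out as %T/C. IC50 taken from dose/effect curve. Triplicate wells, mean of ≥3 independent experiments.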

MCF7 [1] = test: Inhibitory concentration against MCF-7 human breast carcinoma cell line; type: functional, cell-based; method in brief: as §1
A2780cisR = test: Inhibitory concentration against A2780 ovarian carcinoma resistant to cisplatin; type: functional, cell-based; details: Homo sapiens; method in brief: as §1
A2780 [2] = test: Inhibitory concentration against A2780 ovarian carcinoma resistant to doxorubicin; type: functional, cell-based; details: Homo sapiens; method in brief: as §1
A549 = test: Inhibitory concentration against A549 lung carcinoma cell line; type: functional, cell-based; details: Homo sapiens; method in brief: as §1
HEp-2 = test: Inhibitory concentration against Hep-2 epidermal carcinoma cell line; type: functional, cell-based; details: Homo sapiens; method in brief: as §1
LoVo = test: Inhibitory concentration against LoVo colon carcinoma cell line; type: functional, cell-based; details: Homo sapiens; method in brief: as §1
KB = test: Inhibitory concentration against KB epidermal carcinoma cell line; type: functional, cell-based; details: Homo sapiens; method in brief: as §1
NCI-H460 = test: Inhibitory concentration against NCI-H460 lung carcinoma cell line; type: functional, cell-based; details: Homo sapiens; method in brief: as §1
[3] = Inhibitory concentration against MeVo melanoma cell line; type: functional, Homo sapiens; method in brief: as §1
A2780 [4] = test: Inhibitory concentration against A2780 ovarian carcinoma cell line; type: functional, cell-based; details: Homo sapiens; method in brief: as §1
MCF7 [5] = test: Inhibitory concentration against MCF-7 human breast carcinoma resistant to doxorubicin; type: functional, cell-based; method in brief: as §1

SMILES | IC50 (SW-620; Homo sapiens, SW-620) | IC50 (MCF7 [1]; Homo sapiens, MCF7) | also measured
CCCN1C(=O)NC2(CSC3=C2C(=O)c2ccccc2C3=O)C1=O (configuration not stated) | 379 nM | 104 nM | 
CCN1C(=O)NC2(CSC3=C2C(=O)c2ccccc2C3=O)C1=O (configuration not stated) | 203 nM | 116 nM | 
CCN(CC)CCCN1C(=O)NC2(CSC3=C2C(=O)c2ccccc2C3=O)C1=O (configuration not stated) | 54 nM | 26 nM | 
CCCCN1C(=O)NC2(CSC3=C2C(=O)c2ccccc2C3=O)C1=O (configuration not stated) | 740 nM | 178 nM | 
CCN(CC)CCN1C(=O)NC2(CSC3=C2C(=O)c2ccccc2C3=O)C1=O (configuration not stated) | 50 nM | 21 nM | 
NCCCCN1C(=O)NC2(CSC3=C2C(=O)c2ccccc2C3=O)C1=O (configuration not stated) | 68 nM | 35 nM | 
NCCCN1C(=O)NC2(CSC3=C2C(=O)c2ccccc2C3=O)C1=O (configuration not stated) | 52 nM | 25 nM | 
CN1C(=O)NC2(CSC3=C2C(=O)c2ccccc2C3=O)C1=O (configuration not stated) | 108 nM | 23 nM | 
O=C1C2=C(C(=O)c3ccccc31)C1(CS2)NC(=O)N(CCO)C1=O (configuration not stated) | 198 nM | 69 nM | 
CCC(C)N1C(=O)NC2(CSC3=C2C(=O)c2ccccc2C3=O)C1=O (configuration not stated) | 562 nM | 178 nM | 
O=C1C2=C(C(=O)c3ccccc31)C1(CS2)NC(=O)N(CCCO)C1=O (configuration not stated) | 119 nM | 40 nM | 
CN(C)CCN1C(=O)NC2(CSC3=C2C(=O)c2ccccc2C3=O)C1=O (configuration not stated) | 57 nM | 32 nM | 
CC(C)(C)N1C(=O)NC2(CSC3=C2C(=O)c2ccccc2C3=O)C1=O (configuration not stated) | 900 nM | 331 nM | 
CN(C)CCCN1C(=O)NC2(CSC3=C2C(=O)c2ccccc2C3=O)C1=O (single isomer, unassigned; (+)) |  |  | IC50 (SW-620; sw-620): 60 nM
NCCN1C(=O)NC2(CSC3=C2C(=O)c2ccccc2C3=O)C1=O (single isomer, unassigned; (+)) |  |  | IC50 (SW-620; sw-620): 34 nM; IC50 (MCF7 [1]; mcf7): 20 nM
NCCN1C(=O)NC2(CSC3=C2C(=O)c2ccccc2C3=O)C1=O (stereo in doubt; 11) | 35 nM | 22 nM | 
CN(C)CCCN1C(=O)NC2(CSC3=C2C(=O)c2ccccc2C3=O)C1=O (stereo in doubt; 15) | 58 nM | 19 nM | IC50 (A2780cisR): 110 nM; IC50 (A2780 [2]): 130 nM; IC50 (A549): 110 nM; IC50 (HEp-2): 170 nM; IC50 (LoVo): 230 nM; IC50 (KB): 100 nM; IC50 (NCI-H460): 260 nM; IC50 [3]: 250 nM; IC50 (A2780 [4]): 68 nM; IC50 (MCF7 [5]): 173 nM
NCCN1C(=O)NC2(CSC3=C2C(=O)c2ccccc2C3=O)C1=O (stereo in doubt; (-)-11) |  |  | IC50 (SW-620; sw-620): 47 nM; IC50 (MCF7 [1]; mcf7): 31 nM
CN(C)CCCN1C(=O)NC2(CSC3=C2C(=O)c2ccccc2C3=O)C1=O (stereo in doubt; (-)-15) |  |  | IC50 (SW-620; sw-620): 65 nM; IC50 (MCF7 [1]; mcf7): 27 nM
COc1cccc2c1C(=O)c1c(O)c3c(c(O)c1C2=O)C[C@@](O)(C(=O)CO)C[C@@H]3O[C@H]1C[C@H](N)[C@H](O)[C@H](C)O1 [DOXORUBICIN] | 178 nM |  | IC50 (A2780cisR): 6 nM; IC50 (A2780 [2]): 290 nM; IC50 (A549): 64 nM; IC50 (HEp-2): 59 nM; IC50 (LoVo): 33 nM; IC50 (KB): 21 nM; IC50 (NCI-H460): 10 nM; IC50 [3]: 820 nM; IC50 (A2780 [4]): 7 nM
